In article PMC4876925 (Nano research, 2016):
Blank lines part the entries; values can stand above or below the compound they belong to. Residues, ends and D or L forms follow the SMILES beside them.

Experiments:
[1] = target: recombinant human His-tagged CD13 (Homo sapiens, UniProt P15144); assay: CD13 enzymatic activity assay; format: biochemical
αvβ3 = αvβ3 (Homo sapiens, UniProt P05106+P06756); assay: Integrin competitive binding assay with CisoDGRC-peroxidase
WEHI-164 fibrosarcoma = assay: Anti-tumor activity in the WEHI-164 fibrosarcoma model; format: in vivo, BALB/c female mice; conditions: dose-escalation, i.v.
Method in brief: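 Female BALB/c mice, 6–7 weeks old, received 1.5 × 10^6 WEHI-164 cells s.c. in the left flank. On day 5, mice got single i.v. doses of TNF-loaded gold nanoparticles (1–4 or 9–16 bioactive TNF molecules/nanoparticle) in 0.9% NaCl with 100 µg/mL HSA. Tumors were measured with calipers and volumes from day 5 to day 9 were normalized to day 5. Data are mean ± SE from 1–7 independent experiments, 6 mice each.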

[2] = cited from earlier work

CD13 inhibition efficiency relative to NGR-2C(Y) ([1]; enzyme inhibition, 30 min at 37 °C): 5–6 fold | Binding efficiency to CD13 relative to CNGRC (NGR-2C) and c(CNGRGG) (N3) ([1]; recombinant soluble CD13, enzyme binding and inhibition experiments): 6–10 fold | EC50 (αvβ3): 10 µM
Compound: N=C(N)NCCC[C@@H]1NC(=O)CNC(=O)[C@H](CC(N)=O)NC(=O)CNC(=O)[C@H](CS)NC(=O)CNC1=O [N1, c(CGNGRG)] (cyclo(CGNGRG))

Compound: CNGRCG-TNF (disulfide) [NGR-TNF]
Shape of dose-response curve (tumor growth day 5 to day 9) (WEHI-164 fibrosarcoma): U-shaped dose-response curve

Compound: CNGRC (disulfide) [NGR-2C]
Half-life of asparagine (deamidation) [2]: 3 to 4 h
